# CDK5 p35 inh: inhibitors of human CDK5/p35 kinase, primary screen, biochemical, single concentration; Cyclin-dependent kinase 5 (Homo sapiens) + Cyclin-dependent kinase 5 activator 1 (Homo …; Recombinant CDK5/p35, ADP-Glo luminescence, 60 min; inhibition, % at 10 µM; hit rate 0.01% among 330,000; AID 488839, 2010;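 active = highest replicate inhibition of at least 50% and at least 75% of replicates reaching 50%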;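 also: plate controls were DMSO neutral control for no effect and GW8510 at 10 µM for full effect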
# GSK3 alpha inh: blockers of GSK3A enzyme activity – biochemical, luminescence, cell-free homogeneous, HTS, primary screen; Glycogen synthase kinase-3 alpha (Homo sapiens), P49840; GSK-3 alpha kinase, ADP-Glo luminescence, 60 min; inhibition, % at 10 µM; AID 2650, 2010; hit rate 0.1% among 320,000;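 active = more than half of replicates show inhibition above 20%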;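 also: GST-tagged GSK-3 alpha with peptide substrate and 25 µM ATP; 0% = DMSO neutral wells and 100% = GW8510 positive control wells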
# GSK3beta inhib: human GSK3beta kinase inhibitors, primary screen, biochemical, cell-free homogeneous, HTS; Glycogen synthase kinase-3 beta (Homo sapiens), P49841; AID 2097, 2009; GST-GSK3beta kinase, ADP-Glo luminescence, 60 min; active compounds read low; activity score (negative = inhibition), % at 10 µM; hit rate 0.038% among 300,000;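 active = more than half of replicate wells score below -50%, meaning over 50% inhibition versus plate controls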;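 also: 0% = median DMSO wells and -100% = median GW8510 positive control wells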
#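 Assay system: GST-tagged human GSK3beta kinase, cell-free; Input: 1.6 ng GSK3beta; Medium: Tris/MgCl2 kinase buffer; Timing: 60 min enzyme reaction, room temperature; Signal: ADP-Glo luminescence quantifying ADP generated by kinase; Evaluation: score relative to plate controls; Benchmarks: DMSO neutral wells and GW8510 at 20 µM as positive.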
# HIV Env fusion: inhibitors of HIV-1 Env-driven cell-cell fusion, primary screen, HeLa-JRFL effector, CEM21 target cells, luciferase | inhibition, % at 12.3 µM | hit rate 1.1% among 360,000;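 active = mean replicate inhibition score of at least 50 and every replicate individually at or above 50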;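 also: 0% = plate neutral controls and 100% = maraviroc near 300 nM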
# STK33 inh: inhibitors of purified STK33 kinase, primary screen, biochemical, ADP-Glo luminescence, homogeneous, cell-free; MBP phosphorylation; inhibition, % at 10 µM; hit rate 0.073% among 320,000; AID 2661, 2010;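 active = inhibition at or above 25%, using the most active replicate where run in duplicate; inactive = inhibition below 25%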
# Target sequence (Q9BYT3 whole entry, looked up): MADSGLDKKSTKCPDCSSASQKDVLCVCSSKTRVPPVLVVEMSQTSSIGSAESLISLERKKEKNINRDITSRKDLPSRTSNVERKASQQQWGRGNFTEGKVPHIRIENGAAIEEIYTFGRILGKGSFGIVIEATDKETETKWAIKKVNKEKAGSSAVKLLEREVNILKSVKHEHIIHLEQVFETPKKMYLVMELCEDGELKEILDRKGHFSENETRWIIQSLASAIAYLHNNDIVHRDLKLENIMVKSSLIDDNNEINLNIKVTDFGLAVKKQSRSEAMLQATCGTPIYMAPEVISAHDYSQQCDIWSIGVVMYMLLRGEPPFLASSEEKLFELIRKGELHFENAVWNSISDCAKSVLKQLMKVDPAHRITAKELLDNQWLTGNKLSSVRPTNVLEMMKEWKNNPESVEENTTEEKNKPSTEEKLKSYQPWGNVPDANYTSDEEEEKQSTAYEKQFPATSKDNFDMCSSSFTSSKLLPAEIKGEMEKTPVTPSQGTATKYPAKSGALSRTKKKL
# GSIS activator: GLuc luminescence reporter in INS-1E cells, primary screen for activators of glucose-dependent secretion of insulin. INS-1E GLuc reporter insulin secretion, 2-3 h. hit rate 0.61% among 370,000. AID 743287, 2014. activation, % at 16.6 µM;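 active = lowest replicate activation of at least 40%, so every replicate reaches that level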;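 also: 0% = median of neutral control wells and 100% = median of IBMX positive control wells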
# * hit, by the source's call; ? = inconclusive; nt = no result given; [ ] = dose if it differs, or a comment. Only some compounds are listed: those with a hit (about 1.4% of all), similar ones and a draw of the others.
SMILES,CDK5 p35 inh,GSK3 alpha inh,GSK3beta inhib,HIV Env fusion,STK33 inh,GSIS activator
CCOc1ccc(NC(=O)/C(C#N)=C/c2ccc(N3CCCC3)c(C)c2)cc1,1,-2,nt,-89,-2,115*
C/C=C/c1cnc2c(c1)C(=O)N([C@H](C)CO)C[C@@H](C)[C@@H](CN(C)S(=O)(=O)c1ccccc1)O2,nt,nt,nt,8[16.7 µM],nt,9
CN1C(=O)c2cc(NC(=O)c3ccccc3Cl)ccc2OC[C@@H]2O[C@H](CC(=O)O)CC[C@H]21,nt,nt,nt,nt,nt,10
CCOC(=O)N1CCC(n2c(SCC(=O)OCc3ccccc3)nc3ccsc3c2=O)CC1,0,-4,-4,97*,2,-33
CCOc1ccccc1CNS(=O)(=O)c1cc(-c2cc(C)no2)ccc1OC,-2,-1,0,5,0,1
CCOC(=O)c1nn(-c2ccccc2)c2nc(Nc3ccccc3)cc(=O)n12,-1,-1,0,nt,-2,78*
O=C(C[C@H]1C[C@H]2c3cc(NC(=O)NC4CCCC4)ccc3O[C@H]2[C@@H](CO)O1)NC1CCCCC1,nt,nt,nt,84*[16.7 µM],nt,6
C[C@H](CO)N1C[C@H](C)[C@H](CN(C)C(=O)CN(C)C)Oc2cc(C#Cc3ccccc3)ccc2S1(=O)=O,nt,nt,nt,7[16.7 µM],nt,18
Cc1[nH]nc2c1C1(C(=O)N(Cc3ccc(Cl)cc3)c3ccccc31)C(C#N)=C(N)O2 (configuration not stated),9,-2,-1,85*,-3,nt
CC1CCCC(C)N1CCCNC(=O)c1ccc2c(c1)NC(=O)c1ccccc1S2 (configuration not stated),-3,-1,-3,?,-1,-1
C=CC[C@]1(C(=O)N(C)C)COC(c2ccc(OCCCO)cc2)=N1,nt,nt,nt,-4[16.7 µM],nt,nt
COc1cccc(C2CC(=O)Nc3n[nH]c(-c4ccccc4)c32)c1OC (configuration not stated),1,61*,-23,-21,0,-6
CCNC(=O)C[C@@H]1CC[C@@H]2[C@H](COc3ccc(NC(=O)Nc4cccc(OC)c4)cc3C(=O)N2C)O1,nt,nt,nt,-14[16.7 µM],nt,9
CCC(=O)Nc1ccc2c(c1)C(=O)N(C)C[C@H](OC)[C@@H](C)CN(C(=O)c1cccnc1)[C@@H](C)CO2,nt,nt,nt,0[16.7 µM],nt,-3
COc1ccc2c3c(n(C)c2c1)[C@@H](CO)N(Cc1cc(F)ccc1F)CC31CCN(C(=O)C2CC2)CC1,nt,nt,nt,nt,nt,-11
CC(Cl)=CCn1c(NCCc2ccccc2)nc2c1c(=O)n(C)c(=O)n2C,nt,nt,nt,94*,nt,0
O=C(O)Cn1cc(/C=N/Nc2ccc([N+](=O)[O-])cn2)c2ccccc21,5,63*,-41,11,10,-9
COC(=O)C[C@H]1CC[C@@H]2[C@H](COc3ccc(NC(=O)c4ccccc4F)cc3C(=O)N2C)O1,nt,nt,nt,-5[16.7 µM],nt,3
COc1ccc(Cl)cc1Nc1nc(-c2sc(NC(=O)c3ccco3)nc2C)cs1,0,-2,-6,-8,0,9
COc1cccc(CNC23CC4CC(CC(C4)C2)C3)c1OCc1ccccc1,-4,1,-3,62*,-1,-47
Cc1cccc(S(=O)(=O)N(C)C[C@@H]2OCc3cnnn3CCCC(=O)N([C@@H](C)CO)C[C@H]2C)c1,nt,nt,nt,nt,nt,5
COc1ccc(-c2nc3cc(C)c(Br)c(C)n3c2Cc2ccccc2)cc1OC,nt,nt,nt,71*,nt,11
O=C(C[C@@H]1CC[C@H]2[C@@H](COC[C@H](O)CN2C(=O)Nc2ccc(F)cc2)O1)NCCCN1CCOCC1,nt,nt,nt,-1[16.7 µM],nt,13
COc1ccc(CN(C)C(=O)COc2cccc(-n3cnnn3)c2)cc1OC,0,-8,nt,-1,0,41*
COc1ccc(S(=O)(=O)Nc2ccc3c(c2)CC(=O)N([C@H](C)CO)C[C@H](C)[C@H](CN(C)S(=O)(=O)c2c(C)noc2C)O3)cc1,nt,nt,nt,57*[16.7 µM],nt,-2
SMILES,CDK5 p35 inh,GSK3 alpha inh,GSK3beta inhib,HIV Env fusion,STK33 inh,GSIS activator
CN(C)c1ccc(CC(=O)N2CCCCC2c2cc(C(=O)Nc3ccccc3Cl)no2)cc1 (configuration not stated),nt,nt,nt,11,nt,45*
CC#CC[N+](C)(C)CCCCCCCCCCCC,0,nt,-4,62*,nt,-35
COc1ccc(NC(=O)Nc2ccc3c(c2)CC(=O)N([C@@H](C)CO)C[C@@H](C)[C@H](CN(C)Cc2ccc(C(F)(F)F)cc2)O3)cc1,nt,nt,nt,61*[16.7 µM],nt,-8
COc1ccc(S(=O)(=O)N[C@@H]2C=C[C@@H](CC(=O)N3CCN(c4ccccc4)CC3)O[C@@H]2CO)cc1,nt,nt,nt,0[16.7 µM],nt,-2
C=C1C(=O)O[C@H]2C[C@H]1[C@@H](OC(C)=O)C/C(C)=C/CC/C(C)=C\CC[C@]2(C)O,0,nt,nt,81*,nt,nt
CC1(C)N=C(N)N=C(N)N1CCCCc1ccccc1,0,nt,nt,75*,nt,-55
C[C@@H]1CCCCO[C@@H](CN(C)S(=O)(=O)c2ccc(Cl)cc2)[C@H](C)CN([C@@H](C)CO)C(=O)c2cc(N(C)C)ccc2O1,nt,nt,nt,40[16.7 µM],nt,0
N=C1/C(=C/c2cccn2Cc2ccc(Cl)cc2)C(=O)N=C2SC=CN12,-1,-1,0,63*,1,148*
CCN1C[C@@H]2[C@@H]3C(=O)N(Cc4ccccc4)C(=O)[C@@H]3[C@](Cc3ccccc3)(C1=O)N2C(=O)c1ccc(C(C)(C)C)cc1,0,nt,nt,4,nt,-16
NC(=O)c1ccc(N2CCN(c3ccc(O)cc3)CC2)c([N+](=O)[O-])c1,0,1,4,66*,0,6
COc1ccc(OC)c(C2CC(=O)Nc3n[nH]c(-c4ccccc4)c32)c1 (configuration not stated),1,18,-7,16,1,14
Nc1nc(Cl)cc(Nc2ccccc2Cl)n1,1,2,1,-32,0,19
O=C(C[C@@H]1C=C[C@H](NC(=O)Nc2ccccc2F)[C@H](CO)O1)NCc1ccc(Cl)cc1,nt,nt,nt,21[16.7 µM],nt,-2
CCS(=O)(=O)c1nc(S(=O)(=O)c2ccc(C)cc2)c(N2CCC(O)CC2)s1,2,-5,1,7,2,41*
CCC(=O)N1CCC2(CC1)CN(C(=O)Cc1ccccc1)[C@H](CO)c1c2c2ccc(OC)cc2n1C,nt,nt,nt,nt,nt,-24
COc1cc(CO)cc(Br)c1OCC(=O)Nc1cccc2ccccc12,1,-2,2,13,-1,48*
O=C(Cc1ccsc1)NNC(=O)c1ccccc1Cl,0,-1,0,5,-2,42*
O=c1c2ccccc2sn1-c1ccccc1,4,-1,-1,-60,-1,256*
CC(C)(C)OC(=O)N1CCC(NC(=O)c2[nH]cnc2C(=O)Nc2ccon2)CC1,0,72*,nt,-14,-1,4
CCOc1ccc(N(C)S(=O)(=O)c2ccc3[nH]cc(C(=O)NCCOC)c(=O)c3c2)cc1,0,-11,-4,10,0,66*

# Assay outcomes (PubChem)
